In brackets after ≈: the same amount, converted by molar mass. Where only a bound is given, the exact number is not on record here.

The text below walks through data of ChEMBL document CHEMBL1687841, “Molecular analysis of antimicrobial resistance mechanisms in Neisseria gonorrhoeae isolates from Ontario, Canada” (2011).

Experiment [1] relates to Neisseria gonorrhoeae. Briefly: Antimicrobial activity against Neisseria gonorrhoeae clinical isolates harboring porB A121S mutant gene, PBP1 L421P mutant gene, PBP2 XXXVIII pattern, deletion of nucleotide A from […] promoter, MAST 3116 after 24 hrs by agar dilution method. The class given is functional. A digest of the protocol:
(§1)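 Ontario clinical isolates grown on GC agar plus 1% defined growth supplement, 37°C, 5% CO2, 20 to 24 h, subcultured twice before testing. MICs by agar dilution per CLSI guidelines. QC strains: ATCC 49226 and 2008 WHO panel strains F, G, K, L, N, O, P. Genotypes deduced by PCR and sequencing of ponA, penA, porB, mtrR and its promoter.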

In experiment [2] the test system is Neisseria gonorrhoeae. In words: Antimicrobial activity against Neisseria gonorrhoeae clinical isolates after 24 hrs by agar dilution method. The class given is functional.
For experiment [3], the system named is Neisseria gonorrhoeae. Briefly: Antimicrobial activity against Neisseria gonorrhoeae clinical isolates harboring porB G120K, A121D mutant gene, PBP1 L421P mutant gene, PBP2 XXXVIII pattern, deletion of nucleotide A from […] promoter, MAST 3158 after 24 hrs by agar dilution method. The class given is functional. An outline of the steps: as §1
Experiment [4] deals with Neisseria gonorrhoeae. In words: Antimicrobial activity against Neisseria gonorrhoeae clinical isolates harboring porB G120K, A121D mutant gene, PBP2 XXXVI pattern, deletion of nucleotide A from […] promoter, MAST 3596 after 24 hrs by agar dilution method. In kind it is functional. A digest of the protocol:
as §1

Experiment [5] has as its system Neisseria gonorrhoeae. Briefly: Antimicrobial activity against Neisseria gonorrhoeae clinical isolates harboring porB G120K, A121D mutant gene, PBP1 L421P mutant gene, PBP2 XXXVIII pattern, deletion of nucleotide A from […] promoter, MAST 3563 after 24 hrs by agar dilution method. The class given is functional. A digest of the protocol:
as §1

In experiment [6] the test system is Neisseria gonorrhoeae. Briefly: Antimicrobial activity against Neisseria gonorrhoeae clinical isolates harboring porB G120K, A121D mutant gene, PBP1 L421P mutant gene, PBP2 XXXVIII pattern, deletion of nucleotide A from […] promoter, MAST 3570 after 24 hrs by agar dilution method. The class given is functional. A digest of the protocol:
as §1

The subject of experiment [7] is Neisseria gonorrhoeae. In words: Antimicrobial activity against Neisseria gonorrhoeae clinical isolates harboring porB G120K, A121D mutant gene, PBP2 XXXVIII pattern, deletion of nucleotide A from […] promoter, MAST 3158 after 24 hrs by agar dilution method. In kind it is functional. An outline of the steps: as §1
In experiment [8] the test system is Neisseria gonorrhoeae. Briefly: Antimicrobial activity against Neisseria gonorrhoeae clinical isolates harboring porB G120K, A121D mutant gene, PBP1 L421P mutant gene, PBP2 XXXIV pattern, deletion of nucleotide A from […] promoter, MAST 225 after 24 hrs by agar dilution method. In kind it is functional. An outline of the steps: as §1
Experiment [9] relates to Neisseria gonorrhoeae. In words: Antimicrobial activity against Neisseria gonorrhoeae clinical isolates harboring PBP2 XXXV pattern, deletion of nucleotide A from […] promoter, MAST 546 after 24 hrs by agar dilution method. The class given is functional. An outline of the steps: as §1
The test system of experiment [10] is Neisseria gonorrhoeae. In words: Antimicrobial activity against Neisseria gonorrhoeae clinical isolates assessed as percent susceptible isolates after 24 hrs by agar dilution method. The class given is functional.
The subject of experiment [11] is Neisseria gonorrhoeae. Briefly: Antimicrobial activity against Neisseria gonorrhoeae clinical isolates harboring PBP2 XXXVIII pattern, deletion of nucleotide A from […] promoter, MAST 3553 after 24 hrs by agar dilution method. In kind it is functional. A digest of the protocol: as §1
Experiment [12] deals with Neisseria gonorrhoeae. Briefly: Antimicrobial activity against Neisseria gonorrhoeae clinical isolates harboring PBP1 L421P mutant gene, PBP2 XXXVII pattern, deletion of nucleotide A from […] promoter, MtrR G45D mutant MAST 299 after 24 hrs by agar dilution method. In kind it is functional. An outline of the steps:
as §1

Experiment [13] deals with Neisseria gonorrhoeae. Briefly: Antimicrobial activity against Neisseria gonorrhoeae clinical isolates harboring porB G120K, A121D mutant gene, PBP1 L421P mutant gene, PBP2 XXXVIII pattern, insertion of nucleotide T from […] promoter, MAST 3158 after 24 hrs by agar dilution method. In kind it is functional. A digest of the protocol:
as §1

Experiment [14] deals with Neisseria gonorrhoeae. Briefly: Antimicrobial activity against Neisseria gonorrhoeae clinical isolates assessed as percent resistant isolates after 24 hrs by agar dilution method. In kind it is functional.
The test system of experiment [15] is Neisseria gonorrhoeae. In words: Antimicrobial activity against Neisseria gonorrhoeae clinical isolates harboring PBP2 XXXIV pattern, MAST 51 after 24 hrs by agar dilution method. In kind it is functional. A digest of the protocol:
as §1

For experiment [16], the system named is Neisseria gonorrhoeae. In words: microbe, parasite or virus in culture. As to conditions: 24 h.

As to `CC1(C)S[C@@H]2[C@H](NC(=O)Cc3ccccc3)C(=O)N2[C@H]1C(=O)O` [PENICILLIN G], the MIC is 2 µg/mL (≈ 5.98 µM) with Neisseria gonorrhoeae [1]; 1 µg/mL (≈ 2.99 µM) in the experiment on Neisseria gonorrhoeae [3]; 0.5 µg/mL (≈ 1.5 µM) against Neisseria gonorrhoeae [4]; 1 µg/mL (≈ 2.99 µM) against Neisseria gonorrhoeae [5]; 2 µg/mL (≈ 5.98 µM) against Neisseria gonorrhoeae [6]; 1 µg/mL (≈ 2.99 µM) against Neisseria gonorrhoeae [7]. Moreover, the MIC against Neisseria gonorrhoeae [8] worked out at 2 µg/mL (≈ 5.98 µM); against Neisseria gonorrhoeae [9], 1 µg/mL (≈ 2.99 µM); against Neisseria gonorrhoeae [11], 0.5 µg/mL (≈ 1.5 µM); in the experiment with Neisseria gonorrhoeae [12] it was 2 µg/mL (≈ 5.98 µM); against Neisseria gonorrhoeae [13] it was 1 µg/mL (≈ 2.99 µM); with Neisseria gonorrhoeae [15], 1 µg/mL (≈ 2.99 µM). This compound showed an MIC50 in the experiment on Neisseria gonorrhoeae [2] of 0.25 µg/mL (≈ 0.748 µM). Further, the MIC90 against Neisseria gonorrhoeae [2] amounted to 2 µg/mL (≈ 5.98 µM). Besides, the Activity is on record as 10.7% in the experiment on Neisseria gonorrhoeae [10] and 12.1% in the experiment on Neisseria gonorrhoeae [14].
In the experiment with Neisseria gonorrhoeae [2], `CC[C@H]1OC(=O)[C@H](C)[C@@H](O[C@H]2C[C@@](C)(OC)[C@@H](O)[C@H](C)O2)[C@H](C)[C@@H](O[C@@H]2O[C@H](C)C[C@H](N(C)C)[C@H]2O)[C@](C)(O)C[C@@H](C)C(=O)[C@H](C)[C@@H](O)[C@]1(C)O` [ERYTHROMYCIN] yielded an MIC of no more than 1 µg/mL, an MIC50 of no more than 1 µg/mL and an MIC90 of 2 µg/mL (≈ 2.73 µM). For the same compound, the Activity with Neisseria gonorrhoeae [10] was 77.2%. For the same compound, the Activity with Neisseria gonorrhoeae [14] is recorded as 22.8%.
In the experiment with Neisseria gonorrhoeae [2], `CN[C@@H]1[C@H](O)[C@H](NC)[C@H]2O[C@@]3(O)C(=O)C[C@@H](C)O[C@H]3O[C@@H]2[C@H]1O` [SPECTINOMYCIN] gave an MIC50 of no more than 32 µg/mL. The compound also showed an MIC90 with Neisseria gonorrhoeae [2] of no more than 32 µg/mL. The Activity in the experiment with Neisseria gonorrhoeae [10] was 100%; in the experiment with Neisseria gonorrhoeae [14], 0%.
As to `C=CC1=C(C(=O)O)N2C(=O)[C@@H](NC(=O)/C(=N\OCC(=O)O)c3csc(N)n3)[C@H]2SC1` [CEFIXIME], the MIC in the experiment on Neisseria gonorrhoeae [1] was determined as 0.125 µg/mL (≈ 0.276 µM); against Neisseria gonorrhoeae [3], 0.125 µg/mL (≈ 0.276 µM); against Neisseria gonorrhoeae [4], 0.125 µg/mL (≈ 0.276 µM); with Neisseria gonorrhoeae [5], 0.125 µg/mL (≈ 0.276 µM); in the experiment on Neisseria gonorrhoeae [6] it was 0.125 µg/mL (≈ 0.276 µM); against Neisseria gonorrhoeae [7], 0.25 µg/mL (≈ 0.551 µM). For the same compound, the MIC with Neisseria gonorrhoeae [8] worked out at 0.25 µg/mL (≈ 0.551 µM); against Neisseria gonorrhoeae [9], 0.125 µg/mL (≈ 0.276 µM); in the experiment with Neisseria gonorrhoeae [11] it was 0.125 µg/mL (≈ 0.276 µM); in the experiment with Neisseria gonorrhoeae [12], 0.25 µg/mL (≈ 0.551 µM); against Neisseria gonorrhoeae [13], 0.125 µg/mL (≈ 0.276 µM); in the experiment on Neisseria gonorrhoeae [15] it was 0.125 µg/mL (≈ 0.276 µM). The same compound yielded an MIC50 in the experiment on Neisseria gonorrhoeae [2] of no more than 0.03 µg/mL. In the experiment with Neisseria gonorrhoeae [2], this compound registered an MIC90 of no more than 0.03 µg/mL. The Activity is given as 100% in the experiment with Neisseria gonorrhoeae [10] and 0% in the experiment with Neisseria gonorrhoeae [14].
For the compound `CN(C)[C@@H]1C(O)=C(C(N)=O)C(=O)[C@@]2(O)C(O)=C3C(=O)c4c(O)cccc4[C@@](C)(O)[C@H]3C[C@@H]12` [TETRACYCLINE], the MIC50 in the experiment with Neisseria gonorrhoeae [2] is 0.5 µg/mL (≈ 1.13 µM). In addition, the MIC90 against Neisseria gonorrhoeae [2] stood at 2 µg/mL (≈ 4.5 µM). The Activity in the experiment on Neisseria gonorrhoeae [10] stood at 27.5%; with Neisseria gonorrhoeae [14] it was 25.5%.
In the experiment on Neisseria gonorrhoeae [16], `CC[C@H]1OC(=O)[C@H](C)[C@@H](O[C@H]2C[C@@](C)(OC)[C@@H](O)[C@H](C)O2)[C@H](C)[C@@H](O[C@@H]2O[C@H](C)C[C@H](N(C)C)[C@H]2O)[C@](C)(O)C[C@@H](C)CN(C)[C@H](C)[C@@H](O)[C@]1(C)O` [AZITHROMYCIN] showed an MIC of 0.25 µg/mL (≈ 0.334 µM).
Take `CO/N=C(\C(=O)N[C@@H]1C(=O)N2C(C(=O)O)=C(CSc3nc(=O)c(O)nn3C)CS[C@H]12)c1csc(N)n1` [CEFTRIAXONE]: the MIC against Neisseria gonorrhoeae [1] amounted to 0.063 µg/mL (≈ 0.114 µM); with Neisseria gonorrhoeae [3], 0.063 µg/mL (≈ 0.114 µM); in the experiment on Neisseria gonorrhoeae [4] it was 0.125 µg/mL (≈ 0.225 µM); with Neisseria gonorrhoeae [5], 0.063 µg/mL (≈ 0.114 µM); in the experiment on Neisseria gonorrhoeae [6] it was 0.063 µg/mL (≈ 0.114 µM); with Neisseria gonorrhoeae [7] it was 0.125 µg/mL (≈ 0.225 µM). In addition, the MIC in the experiment with Neisseria gonorrhoeae [8] worked out at 0.125 µg/mL (≈ 0.225 µM); in the experiment on Neisseria gonorrhoeae [9], 0.125 µg/mL (≈ 0.225 µM); against Neisseria gonorrhoeae [11] it was 0.032 µg/mL (≈ 0.0577 µM); against Neisseria gonorrhoeae [12], 0.125 µg/mL (≈ 0.225 µM); against Neisseria gonorrhoeae [13], 0.063 µg/mL (≈ 0.114 µM); against Neisseria gonorrhoeae [15], 0.063 µg/mL (≈ 0.114 µM). Further, the MIC50 in the experiment on Neisseria gonorrhoeae [2] was no more than 0.03 µg/mL. The compound further registered an MIC90 with Neisseria gonorrhoeae [2] of no more than 0.06 µg/mL. Moreover, the figures for the Activity in the experiment with Neisseria gonorrhoeae [10] and in the experiment with Neisseria gonorrhoeae [14] were 100% and 0%, respectively.
